Experiment [1] concerns the target T1, Estrogen receptor (Homo sapiens, UniProt Q92731+P03372).
Experiment [2] addresses T2, Progesterone receptor (Homo sapiens) (UniProt P06401).
T2 sequence (whole entry): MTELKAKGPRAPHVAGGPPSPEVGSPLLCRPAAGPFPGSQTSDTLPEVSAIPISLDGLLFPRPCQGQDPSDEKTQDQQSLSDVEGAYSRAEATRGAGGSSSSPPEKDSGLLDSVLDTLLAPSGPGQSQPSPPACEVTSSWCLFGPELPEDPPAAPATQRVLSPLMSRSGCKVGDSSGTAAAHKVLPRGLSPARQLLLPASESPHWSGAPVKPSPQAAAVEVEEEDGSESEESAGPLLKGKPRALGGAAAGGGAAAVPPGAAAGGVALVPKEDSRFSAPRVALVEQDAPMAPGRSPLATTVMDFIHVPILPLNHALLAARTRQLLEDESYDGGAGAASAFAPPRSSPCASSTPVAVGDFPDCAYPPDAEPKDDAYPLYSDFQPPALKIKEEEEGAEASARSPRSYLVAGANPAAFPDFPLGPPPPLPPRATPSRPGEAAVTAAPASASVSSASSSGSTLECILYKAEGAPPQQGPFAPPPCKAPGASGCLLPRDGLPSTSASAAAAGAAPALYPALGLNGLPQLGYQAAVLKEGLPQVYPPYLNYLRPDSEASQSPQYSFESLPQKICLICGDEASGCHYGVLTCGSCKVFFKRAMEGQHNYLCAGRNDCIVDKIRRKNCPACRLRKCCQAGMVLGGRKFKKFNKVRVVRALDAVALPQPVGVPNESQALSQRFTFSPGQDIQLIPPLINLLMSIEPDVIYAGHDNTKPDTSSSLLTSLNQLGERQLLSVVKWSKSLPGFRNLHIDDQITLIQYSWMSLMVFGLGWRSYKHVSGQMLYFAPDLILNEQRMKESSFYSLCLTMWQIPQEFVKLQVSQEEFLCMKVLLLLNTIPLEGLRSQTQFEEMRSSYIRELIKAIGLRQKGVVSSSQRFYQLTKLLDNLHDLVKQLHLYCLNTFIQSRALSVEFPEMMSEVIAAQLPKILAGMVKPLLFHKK
In words: Percent agonistic effect towards human progesterone receptor in T47D breast cancer cells. Type of experiment: functional, cell-based.

In experiment [3] the target is T3, Progesterone receptor (Homo sapiens, UniProt P06401).
T3 sequence (P06401 whole entry): T2 sequence (whole entry)
In words: Agonistic activity against human progesterone receptor in T47D breast cancer cells. Type of experiment: functional, cell-based.

The species named for experiment [4] is Homo sapiens. In words: Relative potency for human androgen and progesterone receptors.
In experiment [5] the target is T4, Androgen receptor (Homo sapiens, UniProt P10275).
T4 sequence (P10275 whole entry): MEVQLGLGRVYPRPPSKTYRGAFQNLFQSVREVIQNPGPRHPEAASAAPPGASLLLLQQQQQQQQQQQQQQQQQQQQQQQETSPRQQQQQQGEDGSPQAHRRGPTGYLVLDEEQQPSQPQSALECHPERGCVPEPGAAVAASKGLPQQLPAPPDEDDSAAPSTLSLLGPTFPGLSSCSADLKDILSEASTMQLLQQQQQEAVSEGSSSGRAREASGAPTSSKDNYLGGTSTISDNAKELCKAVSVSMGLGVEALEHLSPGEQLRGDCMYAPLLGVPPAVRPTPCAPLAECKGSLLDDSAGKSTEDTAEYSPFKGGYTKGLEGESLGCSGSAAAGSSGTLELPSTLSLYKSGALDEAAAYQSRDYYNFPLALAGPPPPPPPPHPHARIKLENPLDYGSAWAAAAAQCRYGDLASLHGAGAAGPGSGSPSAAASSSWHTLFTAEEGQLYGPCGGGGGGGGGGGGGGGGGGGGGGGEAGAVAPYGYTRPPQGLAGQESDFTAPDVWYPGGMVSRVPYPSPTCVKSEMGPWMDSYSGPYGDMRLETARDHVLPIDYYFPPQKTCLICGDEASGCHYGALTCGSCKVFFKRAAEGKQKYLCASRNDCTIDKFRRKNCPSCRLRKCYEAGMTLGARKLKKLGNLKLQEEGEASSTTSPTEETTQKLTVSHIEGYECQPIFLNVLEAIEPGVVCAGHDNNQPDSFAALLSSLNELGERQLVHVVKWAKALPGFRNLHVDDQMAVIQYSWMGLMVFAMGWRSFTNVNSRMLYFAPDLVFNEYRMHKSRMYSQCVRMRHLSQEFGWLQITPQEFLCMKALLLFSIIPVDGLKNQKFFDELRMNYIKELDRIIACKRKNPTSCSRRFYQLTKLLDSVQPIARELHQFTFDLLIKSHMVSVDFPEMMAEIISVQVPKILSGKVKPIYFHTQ
Put plainly: biochemical.

Experiment [6] concerns the target T5, Glucocorticoid receptor (Homo sapiens, UniProt P04150).
T5 sequence (P04150 whole entry): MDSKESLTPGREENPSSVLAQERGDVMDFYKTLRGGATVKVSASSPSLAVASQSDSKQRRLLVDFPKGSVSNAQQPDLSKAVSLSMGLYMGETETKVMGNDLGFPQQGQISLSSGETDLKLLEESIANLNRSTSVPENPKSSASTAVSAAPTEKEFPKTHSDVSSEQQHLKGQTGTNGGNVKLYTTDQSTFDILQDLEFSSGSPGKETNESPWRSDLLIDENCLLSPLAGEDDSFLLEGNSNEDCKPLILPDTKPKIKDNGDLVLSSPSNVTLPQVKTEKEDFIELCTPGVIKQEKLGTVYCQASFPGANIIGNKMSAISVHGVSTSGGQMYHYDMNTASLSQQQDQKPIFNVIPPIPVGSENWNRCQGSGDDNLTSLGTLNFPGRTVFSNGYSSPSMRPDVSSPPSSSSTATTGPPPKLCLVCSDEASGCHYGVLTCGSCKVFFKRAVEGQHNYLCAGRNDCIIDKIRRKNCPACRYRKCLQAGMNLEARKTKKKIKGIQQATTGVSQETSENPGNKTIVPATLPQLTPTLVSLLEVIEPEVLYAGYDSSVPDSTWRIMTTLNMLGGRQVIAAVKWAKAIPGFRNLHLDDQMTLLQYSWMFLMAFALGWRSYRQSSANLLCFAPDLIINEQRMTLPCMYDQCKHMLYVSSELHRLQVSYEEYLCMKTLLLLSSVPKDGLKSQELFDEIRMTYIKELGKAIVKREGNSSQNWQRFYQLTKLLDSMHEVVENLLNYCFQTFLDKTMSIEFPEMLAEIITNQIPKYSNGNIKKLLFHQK

In experiment [7] the target is T4, Androgen receptor.
The target in experiment [8] is T1, Estrogen receptor. Put plainly: Antagonistic efficacy against human estrogen receptor. Type of experiment: functional. Summed up: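 Cotransfection LUC reporter assay for hER. Antagonist efficacy is the % maximal inhibition of a standard agonist (estradiol is the reference agonist for hER) applied at its EC50.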
Experiment [9] addresses T5, Glucocorticoid receptor. In words: Inhibition of Dexamethasone binding to human glucocorticoid receptor expressed in baculovirus […] cells.
For experiment [10], the target named is T2, Progesterone receptor (Homo sapiens). Put plainly: Percent agonistic effect towards human progesterone receptor in CV-1 cells. Type of experiment: functional, cell-based.
For experiment [11], the species on record is Homo sapiens. Put plainly: Relative potency for human mineralocorticoid and progesterone receptors.
The species entered for experiment [12] is Homo sapiens. Put plainly: Relative potency for human glucocorticoid and progesterone receptors.
Experiment [13] addresses T3, Progesterone receptor. In words: Binding affinity towards human progesterone receptor A isoform using progesterone as radioligand.
For experiment [14], the species on record is Homo sapiens. Put plainly: Relative potency for human estrogen and progesterone receptors.
The target of experiment [15] is T3, Progesterone receptor. Put plainly: Agonistic activity against human progesterone receptor in CV-1 cells. Type of experiment: functional, cell-based.

pEC50, pIC50, pKi: −log10 of the molar value. A value given as a limit tells only on which side of the number the result lay.

Turning to `CC1=CC(C)(C)Nc2ccc3c(c21)/C(=C/c1ccco1)Oc1ccc(F)cc1-3`, the IC50 against Estrogen receptor [1] was determined as 1273 nM. The Efficacy amounted to 64% in experiment [2], 51% on Estrogen receptor [8] and 138% in [10]. The pEC50 at Progesterone receptor [3] was 7.68; at Progesterone receptor [15], 8.77. Moreover, the Ratio is 152 in the experiment listed under Homo sapiens [4], above 1000 in the experiment listed under Homo sapiens [11], 64 in the experiment listed under Homo sapiens [12] and 749 in the experiment listed under Homo sapiens [14]. Besides, the pKi at Androgen receptor [5] is below 6.00; on Glucocorticoid receptor [9] it was 6.85; at Progesterone receptor [13], 8.33. For the same molecule, the pIC50 on Glucocorticoid receptor [6] is 6.96; against Androgen receptor [7], 6.59.

For `COc1ccccc1/C=C1\Oc2ccc(F)cc2-c2ccc3c(c21)C(C)=CC(C)(C)N3`, on Estrogen receptor [1], the IC50 amounted to 1885 nM. Besides, the Efficacy in [2] is 40%; at Estrogen receptor [8] it was 34%; in [10], 154%. At Progesterone receptor [3], this molecule gave a pEC50 of 8.10. For the same molecule, the Ratio in the experiment listed under Homo sapiens [4] was above 1000; in the experiment listed under Homo sapiens [11], above 1000; in the experiment filed under Homo sapiens [12], 97; in the experiment listed under Homo sapiens [14] it was above 1000. For the same molecule, the pKi on Androgen receptor [5] was 6.36; at Glucocorticoid receptor [9], 6.56; at Progesterone receptor [13] it was 8.42. The molecule also gave a pIC50 against Glucocorticoid receptor [6] of 7.05.

Regarding `CC1=CC(C)(C)Nc2ccc3c(c21)/C(=C/c1ccccc1N(C)C)Oc1ccc(F)cc1-3`, the Efficacy in experiment [2] came out at 59%; in [10], 172%. The results for the pEC50 at Progesterone receptor [3] and on Progesterone receptor [15] were 7.59 and 8.57, respectively. The Ratio is 556 in the experiment listed under Homo sapiens [4], above 1000 in the experiment filed under Homo sapiens [11], 119 in the experiment listed under Homo sapiens [12] and above 1000 in the experiment filed under Homo sapiens [14]. Also, the results for the pKi on Androgen receptor [5], at Glucocorticoid receptor [9] and on Progesterone receptor [13] were 6.09, 6.31 and 8.92, respectively. For the same molecule, the figures for the pIC50 against Glucocorticoid receptor [6] and on Androgen receptor [7] were 6.49 and 5.82, respectively.

Usually IC50 stands for the concentration needed to halve the response being measured. Broadly, the pEC50 is the negative decadic logarithm of the EC50, by convention in mol/L. A lower pEC50 goes with a large EC50. As a reminder, the pKi is the Ki on a negative log10 scale, so that one unit is a factor of ten. What is called pIC50 is the IC50 on a negative log10 scale, so that one unit is a factor of ten.

The values are drawn from ChEMBL document CHEMBL1145087 (J Med Chem, 2003).
